A selection: hits, their analogues and other compounds. The true share with any hit is near 5.4%.
Mdm2 MdmX PPI: human Mdm2/MdmX binding inhibition | 330,000 compounds, 3% hits | inhibition, % at 8 µM | SaOS-2 split-luciferase Mdm2/MdmX complementation, luminescence;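 active means inhibition of at least 50% at 8 µM in the primary screen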
SKKanGAS inh: inhibitors of SKKanGAS S. pyogenes growth in kanamycin (SK-promoter or general growth effect); BacTiter-Glo, 6 h; inhibition, % at 7.5 µM; 300,000 compounds, 1.3% hits; AID 1662;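 active means mean replicate score, as percent of positive control median, at least 50; inconclusive means mean below 50 but one replicate at or above 50; inactive means mean and every replicate below 50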;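 further: strain carries kanamycin resistance gene driven by streptokinase promoter and grows in 40 µg/ml kanamycin; loss of luminescence reflects streptokinase promoter inhibition or plain growth inhibition; 0% = median of DMSO wells and 100% = positive control at its reference dose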
T cruzi inh: blocks replication of Trypanosoma cruzi | T. cruzi beta-gal in NIH3T3, luminescence, 90 h | inhibition, % (concentration not given with the values) | 300,000 compounds, 1.4% hits;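 active means mean inhibition across valid replicates above about 55%, limit read from the data; inconclusive means mean below that limit but half or more replicates reach it; inactive means mean below it, under half of replicates reach it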;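 further: signal also drops with host cell toxicity which is not excluded here; 0% = plate median of DMSO wells and 100% = zero luminescence signal; higher percent means less beta-gal luminescence so fewer parasites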
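assay system = mouse NIH/3T3 fibroblasts infected with β-gal-expressing T. cruzi Tulahuen C4 | input = 5,000 NIH/3T3 host cells per well | buffer or medium = DMEM plus 2% FBS | timing = 3 h host attachment, then at least 90 h co-culture | measured by = GalScreen luminescence, 60 min | evaluation = luminescence reflecting intracellular parasite burden, expressed as percent inhibition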
aSyn UTR inh: MLPCN primary screen, SNCA 5' untranslated region. alpha-synuclein 5'UTR reporter, inhibitor activity. inhibition, % (tested at 7.5 µM). 300,000 compounds, 0.82% hits. AID 1813; in the data active means inhibition above about 60%; inconclusive means no clear call, values can overlap the other calls;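 further: H4 neuroglioblastoma cells stably carrying SNCA 5'UTR luciferase fusion; 0% = DMSO wells and 100% = positive control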
CSC inhib: cancer stem cell inhibition; cancer stem cell-like cells viability, luminescence; inhibition, % at 7.5 µM; 300,000 compounds, 1.1% hits; in the data active means inhibition above about 75%; inconclusive means no clear call, values can overlap the other calls; tested in HMLE shEcad cells
Mdm2-MdmX conf: confirmation of human Mdm2/MdmX interaction inhibitors; shares compounds with Mdm2 MdmX PPI; Mdm2-MdmX binding, luminescent assay; inhibition, % at 8 µM; 10,000 compounds, 55% hits; AID 489028; in the data active means inhibition above about 40%
Full FLuc ctr: counter-screen for Mdm2/MdmX inhibitors: full-length luciferase; SaOS-2 full-length luciferase counterscreen, luminescence; 6,200 compounds, 77% hits; shares compounds with Mdm2 MdmX PPI; inhibition, % at 8 µM;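 active means mean inhibition at 8 µM reaching about 37%, which flags the compound as non-specific, limit read from the data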;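 further: p53-null SaOS-2 cells with luciferase driven by a doxycycline-inducible promoter; compound on cells about two nights before reading with doxycycline added after day one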
* = called active by the depositor; ? = inconclusive; · = not tested or not shown.

SMILES	Mdm2 MdmX PPI	SKKanGAS inh	T cruzi inh	aSyn UTR inh	CSC inhib	Mdm2-MdmX conf	Full FLuc ctr
COc1cc2sc3ccc(-c4ccc5[nH]ccc5c4)cc3c(=O)c2cc1OC	-22	20	45	-239	31	·	·
Cc1ccc(-c2nc(C(Cl)Cl)c3ccccc3n2)cc1	96*	-2	50	93*	132*	49*	15
O=C(NC(=O)c1cc([N+](=O)[O-])ccc1Cl)C1=C(N2CCCC2)COC1=O	15	·	·	·	·	·	·
COc1ccc2oc(C(=O)Nc3nc(C)cs3)c(C)c2c1	-145	·	·	·	2	·	·
O=S(=O)(c1ccc(Cl)cc1)N1CCCc2ccccc21	10	11	6	6	-6	·	·
CCOc1ccc2c(c1)C(C)=CC(C)(C)N2S(=O)(=O)c1ccc(F)cc1	51*	7	-12	-38	59	53*	49*
COc1ccc(/C=c2/sc3n(c2=O)C(c2ccccc2OC)C2=C(N=3)c3ccccc3CC2)cc1O (stereo not given)	70*	7	4	94*	64	87*	30
CCn1c2ccccc2c2cc(/C=N/n3c(C)nnc3C)ccc21	60*	-17	11	7	·	-7	·
CCN1C(=O)[C@H]2[C@@H](c3ccc(-c4cccc(Cl)c4)cc3)N[C@@](CC(C)C)(C(=O)OC)[C@H]2C1=O	52*	·	·	·	·	22	·
O=C(COC(=O)c1nc(Cl)ccc1Cl)NNC(=O)c1cccs1	9	40	-11	10	·	·	·
O=[N+]([O-])c1ccc(N=NN(CCO)CCO)cc1	-2	-6	-16	-15	5	·	·
CC1Cc2ccccc2N1C(=O)CSc1nnnn1Cc1ccccc1 (stereo not given)	16	4	11	9	-8	·	·
O=C(CC(c1ccccc1)c1ccccc1)Nc1ccc(Cl)cn1	59*	18	11	-60	-9	53*	61*
CCCn1c(SCC(=O)Nc2nc(-c3ccc(OC)cc3)cs2)nc2c1c(=O)n(C)c(=O)n2C	68*	8	8	-7	11	13	·
Cc1cc(N)ccc1-n1nc2ccccc2n1	17	-4	-11	44	3	·	·
Cn1cccc1C(=O)OCc1cc(-c2ccco2)on1	-63	·	·	·	·	·	·
CC(C)(C)OC(=O)N1CCC(c2cc(=O)n3[nH]c(-c4ccc(Cl)cc4)cc3n2)CC1	49	21	5	9	24	·	·
Cn1cccc1C1CCCN1CC(=O)Nc1ccc(F)c(F)c1F (stereo not given)	5	·	·	·	-5	·	·
c1ccc(CNc2c(-c3cccc(SC4CCCCC4)c3)nc3ccccn23)cc1	71*	·	·	·	102*	-1	·
Cc1onc(C(=O)N2CCC(Cc3ccccc3)CC2)c1[N+](=O)[O-]	82*	9	7	-16	·	6	·
COc1ccc(S(=O)(=O)N2CCN(C(=O)CC3CC4CCC3C4)CC2)cc1 (stereo not given)	-4	·	·	·	-6	·	·
COCCN1CC(C(=O)N2CCC(Oc3ccccc3OC)CC2)CCC1=O (stereo not given)	-8	-5	-1	2	-4	·	·
Fc1ccc(Oc2nc(-c3ccccn3)nc3ccccc23)cc1	57*	42	-18	-95	-7	5	·
Cc1ccc2c(c1)CCCN2S(=O)(=O)c1cccc(C(=O)Nc2ccccc2C(=O)O)c1	54*	41	58*	2	62	60*	58*
Cc1cccc(OCCCC(=O)Nc2nc3ccccc3[nH]2)c1	76*	-11	-41	-31	84*	74*	65*
SMILES	Mdm2 MdmX PPI	SKKanGAS inh	T cruzi inh	aSyn UTR inh	CSC inhib	Mdm2-MdmX conf	Full FLuc ctr
COc1ccc(/C=N\NC(=O)c2cccc(F)c2)cc1COc1ccccc1	58*	6	12	88*	60	64*	75*
COc1ccccc1/C=C/C(=O)c1cc(Br)ccc1OC(=O)c1ccco1	55*	3	-11	-15	3	14	·
Cc1cc(/C=N/n2cnnc2)c(C)n1-c1ccc(OCc2ccc(F)cc2)cc1	65*	26	41	-73	·	35	78*
C/C(=N\NC(=O)COc1cccc(C)c1)c1ccc2ccccc2c1O	52*	·	·	·	-7	61*	34
COc1ccc(C(=O)O/N=C(\N)c2ccc(OC)c(OC)c2)cc1	86*	-2	30	-139	-10	18	·
Cc1n[nH]c(=O)c2c(NC(=O)CSc3nc4ccccc4c(=O)n3C(C)C)oc(C)c12	19	4	-8	19	-6	·	·
COc1cc(OC)cc(C(=O)NC(=S)Nc2nc(-c3cc4ccccc4o3)cs2)c1	65*	3	-3	-22	6	0	·
COc1ccc2c(c1)CC/C(=C\Nc1ccc3c(c1)OCO3)C2=O	-90	-5	4	-197	44	·	·
Cn1cc([N+](=O)[O-])c(C(=O)Nc2ccc3nc(-c4ccccc4)[nH]c3c2)n1	-67	0	-35	-36	·	·	·
CC(C)(O)c1[nH]c2cc(C(F)(F)F)ccc2c1C(C)(C)O	6	-5	-4	-51	44	·	·
O=C(Nc1nncs1)c1cc2c(s1)CCC2	9	-2	-3	-132	-13	·	·
COc1cc(CNCc2ccc(SC)cc2)cc(OC)c1	35	-3	-22	1	-8	·	·
CC[C@@]1(O)C(=O)OCc2c1cc1n(c2=O)Cc2cc3c(CN(C)C)c(O)ccc3nc2-1	88*	-5	20	26	104*	88*	52*
COc1cc(-c2nc3cnccn3c2Nc2ccc3c(c2)OCCO3)ccc1O	43	-3	12	8	-9	·	·
CCN(c1ccccc1)S(=O)(=O)c1ccc(OC)c(NC(=O)c2c(C)noc2C)c1	17	·	·	·	·	·	·
COc1ccc(-n2nnnc2-c2cccc(OC)c2)cc1	56*	0	-41	64*	-2	54*	66*
CCC(=O)NC(c1cccs1)c1ccc2cccnc2c1O (stereo not given)	82*	41	78*	80*	106*	84*	23
Cc1ccc(NC(=O)C2=C(c3ccccc3)S(=O)(=O)CCS2(=O)=O)cc1	95*	-12	58*	-10	79*	95*	52*
COC(=O)C(C(C)=O)C1=C/C(=N\S(=O)(=O)c2ccc(C)cc2)c2ccccc2C1=O (stereo not given)	17	7	4	-51	17	·	·
COCC(C)n1c(SCc2cc(=O)n3cc(C)ccc3n2)nc2ccccc2c1=O (stereo not given)	51*	-1	6	64*	11	10	·
COc1cc(/C=C(\C#N)C(=O)NCc2ccccc2)ccc1OCc1ccc(C(=O)O)cc1	-8	13	1	-29	-1	·	·
Cc1ccc(S(=O)(=O)NC23CC4CC(CC(C4)C2)C3)cc1	14	·	·	·	·	·	·
O=C(N/N=C/c1ccc2c(c1)OCO2)c1cc(-c2ccccc2Cl)nc2ccccc12	20	21	13	22	8	·	·
Clc1cccc(-c2ccc(-c3nc4ccccn4c3NCc3ccccc3)cc2)c1	59*	·	·	·	·	-57	·

Assay outcomes: PubChem BioAssay, several laboratories
